TRPC4 block: blocks the mouse TRPC4 cation channel | HEK293 TRPC4beta/mu-opioid, DAMGO-evoked Fluo4 calcium flux; active compounds read low | B-score at 10 µM | 300,000 tested, 0.39% active | AID 2247;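 active = B-score over 3 SD under the library average, no early fluorescence shift, positive overall ratio signal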
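System: stable TRPC4beta/mu-opioid receptor HEK293 cells; Dosing: single-point compound dosing; Measured by: Fluo4 Ca2+ flux fluorescence; Read-out basis: per-well B score of integrated baseline-normalized Fluo4 ratio.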
TRPC4 act: TRPC4 (mouse) channel activation; B-score at 10 µM; Q9QUQ5; AID 2237; HEK293 TRPC4beta/mu-opioid, Fluo4 calcium fluorescence; active compounds read high; 310,000 tested, 0.49% active;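 active = B-score above 5 SD of library B-scores, and initial fluorescence ratio not above library mean plus 5 SD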;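 note: positive B-score marks a calcium rise read as TRPC4 activation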
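system = HEK293 cells stably co-expressing mouse TRPC4beta and mu-opioid receptor | schedule = Fluo4 dye loading 45 min at room temperature, 110 s recording | measure = B-scored integrated calcium fluorescence ratio | signal = Fluo4 calcium-sensitive dye fluorescence, kinetic, 1 Hz baseline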
TRPC6 act: mouse TRPC6 channel activation; Q61143; HEK293-TRPC6 membrane potential dye fluorescence; active compounds read high; B-score at 10 µM; 310,000 tested, 0.13% active; AID 2550;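 active = B-score of the integrated fluorescence ratio above library mean plus 3 SD, and starting fluorescence ratio within library mean plus 5 SD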;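 note: higher score means more depolarization so channel activation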
TRPC4 potent: allosterically enhances the mouse TRPC4 cation channel | B-score at 10 µM | HEK293 TRPC4beta/mu-opioid, DAMGO EC20, Fluo-4 Ca2+ flux; active compounds read high | 310,000 tested, 0.42% active | Q9QUQ5;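 active = B-score of calcium response area above 5 SD of library B-scores, with initial fluorescence ratio within 5 SD of library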;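 note: B-score of integrated fluorescence ratio over time as area under calcium response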
TRPC6 inhibitor: inhibitors of mouse TRPC6 channel. B-score at 10 µM. AID 2553. HEK293-TRPC6, membrane potential dye, ACh-evoked depolarization; active compounds read low. 310,000 tested, 1.1% active;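 active = B-score under library mean minus 3 SD, initial fluorescence not abnormally high, positive integrated signal ratio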;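 note: B-score derived from integrated fluorescence ratio over the kinetic read; more negative B-score means stronger inhibition of depolarization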
An asterisk follows results filed as active; i = inactive. Most compounds without a hit are left out; they make up all but 2.3% or so of the library.

SMILES | TRPC4 block | TRPC4 act | TRPC6 act | TRPC4 potent | TRPC6 inhibitor
CCC(C(=O)NC1CCCCCC1)c1ccccc1 (stereo not given) | i | i | i | i | i
COc1ccc(-c2nc3ccccc3c(=O)n2NC(=O)c2cccnc2Cl)cc1OC | i | i | i | i | i
Cc1ccc(NS(=O)(=O)c2cc([N+](=O)[O-])ccc2NNC(=S)Nc2cccc(Cl)c2)c(C)c1 | i | i | i | i | i
CC(C)=CCCC(C)CN1CCC(n2nccc2NC(=O)C2CCCC2)CC1 (stereo not given) | -5* | i | i | i | i
CC(C)c1[nH]nc2c1C(C1C=CCCC1)C(C#N)=C(N)O2 (stereo not given) | i | i | i | 21* | i
COc1ccc(OC2CCN(S(=O)(=O)c3ccccc3)CC2)cc1 | i | i | i | 13* | i
CC1CC(C)CN(CCC(=O)Nc2cccc(Cl)c2)C1 (stereo not given) | i | 60* | i | i | i
Cc1cc(C)c(S(=O)(=O)N(C)CC(=O)NCCCn2ccnc2)c(C)c1 | i | i | i | i | i
COc1ccccc1CCNC(C)CCc1ccc(O)cc1 (stereo not given) | i | i | i | i | i
COc1ccc(CN(CC(=O)NCc2ccccc2)C(=O)CCC(=O)Nc2ccccn2)cc1 | i | i | i | i | i
CCOC(=O)c1cc2c(=O)n3ccccc3nc2n(CCOC)c1=NC(=O)C(C)(C)C | i | 152* | i | i | i
O=C1C=CC(=O)N1N(c1ccccc1)c1ccccc1 | i | i | i | i | i
CN1CCN(C/C(=C2/N=C(c3ccccc3)OC2=O)N(C)C)CC1 | i | i | i | 13* | i
Cc1cc(C)nc(NS(=O)(=O)c2ccc(NC(=O)C3(c4ccccc4)CCCC3)cc2)n1 | i | i | i | i | i
Cc1cc(OCC(=O)NNC(=S)NC(=O)c2ccc(Br)o2)ccc1Cl | i | i | i | 16* | i
CC1Cc2ccccc2N1C(=O)CSc1nc2c(c(=O)n(C)c(=O)n2C)n1Cc1ccc(F)cc1 (stereo not given) | i | i | i | 49* | i
COc1ccc(C(CNC(=O)CSc2ccccc2C)N(C)C)cc1 (stereo not given) | i | 116* | i | i | i
CC1CCN(CCc2nc3cc(NC(=O)COc4ccc([N+](=O)[O-])cc4)ccc3n2C)CC1 | i | i | i | i | i
N#Cc1ccccc1OCC(=O)N(Cc1nnc(-c2ccccc2Cl)o1)C1CC1 | i | i | i | i | i
CN(C)CCCN(C(=O)c1nc2ccccc2s1)c1nc2ccc(F)cc2s1 | i | i | i | i | i
Cc1c(NC(=O)C2(c3ccccc3)CCOCC2)c(=O)n(-c2ccccc2)n1C | i | i | i | i | i
CC(C)(C)NC(=O)c1nn(Cc2ccccc2)c(=O)c2ccccc12 | i | i | i | i | i
O=[N+]([O-])c1ccc(C[n+]2cccc3ccccc32)cc1 | i | i | i | i | i
CN1CCN(CCCN(Cc2cccs2)C(=S)Nc2ccc(Cl)cc2)CC1 | i | i | i | i | i
CN1CCN(NC(=O)c2cccc(Br)c2)CC1 | i | i | i | 19* | i
SMILES | TRPC4 block | TRPC4 act | TRPC6 act | TRPC4 potent | TRPC6 inhibitor
COc1ccc(Cl)cc1S(=O)(=O)N1CCC(C(=O)NCCC2=CCCCC2)CC1 | i | i | i | i | i
CCOCc1cn(CC(=O)c2ccc([N+](=O)[O-])cc2)c(C)nc1=N | i | i | i | i | i
O=C(COc1ccc(S(=O)(=O)N2CCCC2)cc1)N1CCCC1 | i | i | i | i | i
CN(C)CCNC(=O)c1scc2c1CCCC2 | i | 142* | i | i | i
CN(C)C(CNc1ncnc2sc3c(c12)CCCCC3)c1ccco1 (stereo not given) | i | 76* | i | i | i
O=C(Nc1nnc(C2=COCCO2)o1)c1cccc([N+](=O)[O-])c1 | i | i | i | i | i
O=C1NC(c2ccccc2)=C(c2nc3ccccc3s2)C(c2ccccc2)N1 (stereo not given) | i | i | i | 19* | i
Cc1cc(NC(=O)CN2CCc3ccccc3C2)nc2c1c(=O)oc1ccccc12 | i | 98* | i | i | i
CC(=O)N1c2ccccc2C(C)(c2ccccc2)CC1(C)C (stereo not given) | -6* | i | i | i | i
N/C(=N\OC(=O)COc1ccc2ccccc2c1)c1ccncc1 | i | i | i | i | i
Cc1ccc(C2(CCNCc3ccc(N(C)C)cc3)CCOC(C(C)C)C2)cc1 (stereo not given) | i | 111* | i | i | i
COc1ccc(OC)c(C2C(C(=O)c3cccs3)=C(O)C(=O)N2CCN2CCOCC2)c1 (stereo not given) | i | i | i | i | i
COCCn1c(-c2ccc(F)cc2)nc2cccnc21 | i | i | i | i | i
COc1ccccc1CNc1ncc(-c2ccc(F)cc2)n1C | i | i | i | i | i
Cc1ccc(CC(CC(=O)O)C(=O)NCC23CC4CC(CC(C4)C2)C3)cc1 (stereo not given) | i | i | i | 14* | i
COC(=O)c1ccc(N2CCN(C)CC2)c(NC(=O)COc2cccc(C)c2)c1 | i | 63* | i | i | i
O=C(N/N=C/c1ccsc1)c1ccc2ccccc2n1 | i | i | i | 17* | i
COc1ccc(CNC(=O)C(c2ccc(C)o2)N(Cc2cccs2)C(=O)Cc2cccs2)cc1 (stereo not given) | i | i | i | i | i
CCc1nc(CN2CCCC(C(=O)c3ccc4c5c(cccc35)CC4)C2)c(C)[nH]1 (stereo not given) | i | 116* | i | i | i
CC(C)(C)c1cc(Cl)ccc1OCCn1ccnc1 | i | 63* | i | 42* | i
O=[N+]([O-])c1ccc(N2CCCC2)nc1N1CCCC1 | i | 144* | i | i | i
COc1ccc(C(=O)C2CCCN(Cc3ccc(Sc4nncn4C)o3)C2)cc1F (stereo not given) | i | 131* | i | i | i
COC(=O)c1sc(-c2ccc(Cl)cc2)cc1NC(=O)c1ccccc1C(=O)O | i | i | i | i | i
COc1ccc(Br)cc1CN1CCCC(C(=O)N2CCCCCC2)C1 (stereo not given) | -6* | i | i | i | i

Source: PubChem (Johns Hopkins Ion Channel Center)
